Here are results for six molecules from publication PMC3751419 (Dalton transactions (Cambridge, England : 2003), 2013).

The test system of data set [1] is metastases of solid tumours. As to conditions: cited from earlier work.
Data set [2] concerns cisplatin-resistant ovarian and testicular cancer cell lines. As to conditions: cited from earlier work.
In another data set the test system is HFF cells. Briefly: Dark and light toxicity with a 740 nm LED lamp, phase contrast images. As to conditions: for light enhancement of cytopathic effect compared to dark toxicity, HFF: 740 nm red light 60 minutes, then 24 hours dark. The class given is cell-based, human. (In general: Cytopathic effects are the visible damage that an infection or toxin causes in cultured cells.)

Data set [3] can be described thus: Stability in aqueous media by ESR and 51V NMR spectroscopy. In kind it is physicochemical. A digest of the protocol:
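A 50 mM DMSO stock was diluted to 4.0 mM in DI water (pH 7.19) and kept in subdued light at room temperature. ESR spectra were recorded at room temperature immediately and at 24, 48 and 72 h. 51V NMR spectra of the 4.0 mM solutions were taken at 0, 24, 48 and 72 h and at seven days. Control: 4.0 mM NaVO3, pH 7.19.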

Data set [4] has as its system amelanotic malignant melanoma cells. Put plainly: Dark and light toxicity with a 60 W tungsten lamp, phase contrast images. In kind it is cell-based, human. A digest of the protocol: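 ATCC amelanotic melanoma line (from a person) grown at 37 °C, 5% CO2 in high-glucose DMEM with 10% FBS, 0.5% pen-strep, 1% glutamine and 1% non-essential amino acids. 10^5 cells/well seeded; after 24 h, medium swapped for test compound at 5 or 20 µM. After 24 h, cells irradiated 30 min with a 60 W tungsten lamp or kept dark. Phase-contrast images at 10x taken 3 h later. Untreated cells served as control.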

The subject of data set [5] is murine embryonic fibroblasts. As to conditions: room-light or red-light exposure; cited from earlier work.
The subject of a further data set is fibrosarcoma cells. The note with it: room-light or red-light exposure; cited from earlier work.
The test system of data set [6] is platinum-resistant colorectal tumours. The note with it: cited from earlier work.
For a further data set, the system named is A431 carcinoma cells. Briefly: Dark and light toxicity with a 740 nm LED lamp, phase contrast images. The class given is cell-based, human.
Setting [7] is: 4.0 mM in water, pH 7.19, room temperature, day seven.

As for `CS(C)=O.[Cl-].[Cl-].[Cl-].[Cl-].[Ru+3].c1c[nH+]c[nH]1.c1c[nH]cn1` [NAMI-A], the “activity against development and growth of metastases of solid tumours” value in data set [1] was “particularly active”.
In the case of `Cc1ccnc2c1ccc1c(C)ccnc12.Cc1ccnc2c1ccc1c(C)ccnc12.O=S(=O)([O-])[O-].[O]=[V+2]` [metvan, bis(4,7-dimethyl-1,10-phenanthroline)sulfatooxovanadium(IV)], the “effectiveness against cisplatin-resistant ovarian and testicular cancer cell lines” value in [2] was “highly effective”.
As for [Ru(pbt)2(tpphz)VO(sal-L-tryp)]Cl2, the “light enhancement of cytopathic effect compared to dark toxicity, HFF” value with HFF cells is given as “no effect”. Also, the “vanadium(V) species by 51V NMR” value in [3] (setting [7]) was “a weak, broad peak at −543 ppm”.
As to “sodium diaqua-4,4',4”,4”'tetrasulfophthalocyaninecobaltate(II) [Na4[Co(tspc)(H2O)2]]”, the “apoptosis of melanoma cells, dark” value in data set [4] (5.0 and 20.0 μM, incubated in the dark one day) is “do not show significant apoptosis”. Also, the “impact on melanoma cells under illumination” value in [4] (5 or 20 μM, 60 W tungsten lamp 30 minutes) was “no impact”. The cytotoxic activity result (in data set [5]; in the data set with fibrosarcoma cells) was “no cytotoxic activity” in each case.
Take `[Cl-].[Cl-].[Cl-].[Cl-].[Ru+3].c1ccc2[nH][nH+]cc2c1.c1ccc2[nH]ncc2c1.c1ccc2[nH]ncc2c1` [KP1019]: in data set [6], the “activity against platinum-resistant colorectal tumours” value is “excellent activity”.
With [Ru(pbt)2(phen2DTT)VO(sal-L-tryp)]Cl2, the “changes in cell morphology of A431 cells” value with A431 carcinoma cells (5 μM, dark and light exposure) is reported as “only slight changes in cell morphology”. Besides, the “cytopathic effect on A431 cells” value in the data set on A431 carcinoma cells (20 μM) was “anticancer cytopathic effect”. For the same molecule, the “light enhancement of cancer cell death compared to [Ru(pbt)2(tpphz)VO(sal-L-tryp)]Cl2 treated cells” value with A431 carcinoma cells (740 nm light, A431) is “more pronounced light enhancement of cancer cell death”. The “light enhancement of cytopathic effect compared to dark toxicity, A431” value with A431 carcinoma cells (740 nm red light 60 minutes, then 24 hours dark) is given as “light enhanced cytopathic effects”. In addition, in the data set with HFF cells (5 μM and 20 μM, dark and light exposure), the “changes in morphology of HFF cells” value is “only minor changes in morphology”. For the same molecule, the “light enhancement of cytopathic effect compared to dark toxicity, HFF” value in the data set on HFF cells is recorded as “no effect”. Moreover, the “change in intensity of ESR spectra” value in data set [3] (4.0 mM in water, pH 7.19, room temperature, 0, 24, 48, and 72 hours) is reported as “no decrease in intensity”. Further, the “vanadium(V) species by 51V NMR” value in data set [3] (setting [7]) was “a weak, broad peak at −543 ppm”; in data set [3] (4.0 mM in water, pH 7.19, room temperature, up to 72 hours), “absence of any vanadium(V) species”. The “stability in aqueous media (oxidation of vanadium(IV) centre)” value in data set [3] (standing at room temperature, pH 7.19) was “considerable stability”.
